# Test results reported in ChEMBL document CHEMBL2157952, “Chemotherapy of leishmaniasis. Part IX: synthesis and bioevaluation of aryl substituted ketene dithioacetals as antileishmanial agents” (Bioorg Med Chem Lett, 2012).
# The source made the active and inactive calls. The calls are words filed in the database; no cut-off is given here.
# Key:
# Leishmania donovani [1] = assay: Antileishmanial activity against Leishmania donovani MHOM/IN/80/Dd8 amastigotes infected in golden hamster assessed as inhibition of parasite multiplication at 50 mg/kg, ip for 5 days measured on day 7 by Giemsa staining; format: functional; settings: for inhibition in vivo at 50 mg/kg: MHOM/IN/80/Dd8, ip, route intraperitoneal
# In short: (§1)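 Golden hamsters (inbred, either sex, 40–45 g) infected intracardially with 1 × 10⁷ amastigotes each; infection establishes in 15–20 days. Animals randomized by biopsy parasite burden, 5–6 per sample. Dosing began 2 days after biopsy, five consecutive days. Post-treatment biopsy on day 7 after last dose, amastigotes counted by Giemsa staining. PI = 100 − [ANAT × 100/(INAT × TIUC)] versus untreated controls.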
# Leishmania donovani [2] = assay: Antileishmanial activity against Leishmania donovani amastigotes infected in mouse J774A.1 cells after 72 hrs by luciferase reporter gene based luminometric analysis; format: functional, organism-based; settings: J774.A1, 72 h
# In short: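 J-774A.1 macrophages seeded at 4 × 10⁴/well in RPMI-1640 + 10% FCS, 37 °C, CO₂. After 24 h, infected with stationary-phase luciferase-expressing promastigotes (4 × 10⁵/well). Medium replaced with compound, seven-point twofold dilutions from 40 µM, for 72 h. Steady Glo added, luminescence read as RLU. IC50 by nonlinear regression with four-parameter Hill fit.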
# [3] = Cytotoxicity against human KB cells assessed as cell viability after 72 hrs by MTT assay; format: cell-based
# In short: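 Exponentially growing KB cells at 1 × 10⁵/well exposed 72 h at 37 °C in humidified CO₂/air to seven-point threefold dilutions from 400 µM; DMSO vehicle wells as control. MTT (5 mg/ml) added 2 h at 37 °C, supernatant removed, DMSO added, absorbance at 544 nm. CC50 is the concentration giving 50% viability reduction versus medium-only cells.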
# [4] = Selectivity index, ratio of CC50 for human KB cells to IC50 for Leishmania donovani amastigotes infected in mouse J774A.1 cells; format: functional
# In short: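 SI = CC50 (KB cells, MTT, 72 h) divided by IC50 against intracellular amastigotes in J-774A.1 macrophages (luciferase read-out, 72 h).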
# Leishmania donovani [5] = assay: Antileishmanial activity against Leishmania donovani MHOM/IN/80/Dd8 amastigotes infected in golden hamster assessed as inhibition of parasite multiplication at 30 mg/kg, po for 5 days measured on day 7 by Giemsa staining; format: functional; in short: as §1
SMILES,inhibition (Leishmania donovani [1]),IC50 (Leishmania donovani [2]),CC50 at 72 h [3],inhibition in vivo at 50 mg/kg (Leishmania donovani [1]),Ratio CC50/IC50 [4],inhibition in vivo at 30 mg/kg (Leishmania donovani [5])
CSC(=CC(=O)/C=C/c1ccc(Cl)cc1)SC,inactive,> 20 µM,,,,
CSC(=CC(=O)/C=C/c1ccc(-n2cnnc2)cc1)SC,inactive,> 20 µM,,,,
CSC(=CC(=O)/C=C/c1ccc(F)cc1)SC,inactive,> 40 µM,,,,
CSC(=CC(=O)/C=C/c1cccc([N+](=O)[O-])c1)SC,,5.12 µM,9.83 µM,82.8%,1.92,
COc1cc(/C=C/C(=O)C=C(SC)SC)ccc1OCc1ccccc1,,3.56 µM,204 µM,78%,57.26,
CCCCCCCCCCCCCCCCOP(=O)([O-])OCC[N+](C)(C)C [MILTEFOSINE],,12.5 µM,3.23 µM,,0.26,95.3%
CSC(=CC(=O)/C=C/c1ccc([N+](=O)[O-])cc1)SC,inactive,> 40 µM,,,,
CSC(=CC(=O)/C=C/c1ccc(-n2ccnc2)cc1)SC,inactive,> 40 µM,,,,
CSC(=CC(=O)/C=C/c1ccccc1Cl)SC,inactive,> 40 µM,,,,
